From ChEMBL document CHEMBL1123129, “Hypolipidemic activity of indan-1,3-dione derivatives in rodents” (J Med Chem, 1985)

Assays:
[1] = biological target: T1, ATP-citrate synthase (Mus musculus) (UniProt Q91V92); assay: In Vitro evaluation for the CF1 liver enzyme activity on ATP-Citrate Lyase exchange at concentration 50 uM
T1 sequence (whole entry): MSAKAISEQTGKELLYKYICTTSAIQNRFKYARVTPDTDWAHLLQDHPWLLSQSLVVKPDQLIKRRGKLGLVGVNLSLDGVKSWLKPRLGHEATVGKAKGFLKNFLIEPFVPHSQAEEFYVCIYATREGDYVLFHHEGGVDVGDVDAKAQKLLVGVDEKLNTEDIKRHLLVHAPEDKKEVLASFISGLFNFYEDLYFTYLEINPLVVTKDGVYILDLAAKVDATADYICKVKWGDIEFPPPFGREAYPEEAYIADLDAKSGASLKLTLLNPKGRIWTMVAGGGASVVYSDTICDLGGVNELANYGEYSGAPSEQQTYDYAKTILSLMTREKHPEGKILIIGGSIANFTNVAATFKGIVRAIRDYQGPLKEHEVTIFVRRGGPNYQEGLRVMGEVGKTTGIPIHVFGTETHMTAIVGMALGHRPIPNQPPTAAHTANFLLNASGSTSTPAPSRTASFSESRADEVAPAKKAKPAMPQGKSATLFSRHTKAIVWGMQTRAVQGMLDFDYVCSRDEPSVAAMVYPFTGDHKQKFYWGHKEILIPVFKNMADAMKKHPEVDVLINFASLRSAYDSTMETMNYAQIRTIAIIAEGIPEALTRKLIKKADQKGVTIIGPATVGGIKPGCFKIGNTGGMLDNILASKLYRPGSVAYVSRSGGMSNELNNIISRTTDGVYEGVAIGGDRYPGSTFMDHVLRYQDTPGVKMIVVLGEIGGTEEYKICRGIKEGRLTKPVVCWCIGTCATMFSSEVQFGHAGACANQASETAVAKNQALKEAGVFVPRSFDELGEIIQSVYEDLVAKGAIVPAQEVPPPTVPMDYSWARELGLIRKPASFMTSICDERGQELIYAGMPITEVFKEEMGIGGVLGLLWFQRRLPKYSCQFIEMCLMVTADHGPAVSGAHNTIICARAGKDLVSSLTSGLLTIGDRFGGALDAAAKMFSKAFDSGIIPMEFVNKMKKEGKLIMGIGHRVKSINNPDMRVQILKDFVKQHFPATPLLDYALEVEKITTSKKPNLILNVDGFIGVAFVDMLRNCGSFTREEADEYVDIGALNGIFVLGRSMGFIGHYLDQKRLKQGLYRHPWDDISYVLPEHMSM
Method in brief: (§1)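 Liver was taken from CF1 male mice and made into 10% homogenates, which were incubated with test compound at 50, 100 or 200 µM. Each enzyme was assayed by its literature method, and protein was measured by Lowry. N = 6. Activity is expressed as % of untreated control ± SD.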

Mus musculus [2] = assay: In Vivo effect for the hypolipidemic activity on phosphatidate phosphohydrolase in CF1 mice after 16 days administered orally at a dose of 10 mg/kg; assay type: organism-based; parameters: dose 10 mg/kg
Method in brief: (§2)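 CF1 male mice are dosed orally at 10–60 mg/kg per day for 16 days, with 1% CMC as the control vehicle. Liver is homogenized at 10% in 0.25 M sucrose + 0.001 M EDTA, pH 7.2. Enzymes are assayed by literature methods, with Lowry protein. Activity is given as % of control (X ± SD, N = 6), with p from Student's t test.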

Mus musculus [3] = assay: In Vivo effect for the hypolipidemic activity on phosphatidate phosphohydrolase in CF1 mice after 16 days administered orally at a dose of 60 mg/kg; assay type: organism-based; parameters: dose 60 mg/kg; method in brief: as §2
Rattus norvegicus [4] = assay: Compound was evaluated for the hypolipidemic activity at 20 mg/kg per day orally for 14 days on lipid content in rat liver; assay type: functional; conditions: route oral
Method in brief: (§3)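 Male Sprague–Dawley rats were dosed orally for 14 days. Liver, small intestine and a 24-h fecal collection were lipid-extracted. Extracts were assayed for cholesterol (modified Liebermann–Burchard), triglyceride (enzymatic kit), neutral lipids, phospholipids and protein. Values are % of 1% CMC vehicle control, mean ± SD, N = 6.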

Rattus norvegicus [5] = assay: Compound was evaluated for the hypolipidemic activity at 20 mg/kg per day orally for 14 days on cholesterol content in rat lipoprotein chylomicron; assay type: functional; conditions: route oral
Method in brief: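 Male Sprague–Dawley rats (~300 g) were dosed orally each day. Blood was drawn from the abdominal vein. Lipoprotein fractions (chylomicron, VLDL, LDL, HDL) were separated by the Hatch–Lees and Havel methods. Each fraction was assayed for cholesterol, triglyceride (enzymatic kit), neutral lipids, phospholipids and Lowry protein. Values are % of 1% CMC vehicle control, N = 6.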

Rattus norvegicus [6] = assay: Compound was evaluated for the hypolipidemic activity at 20 mg/kg per day orally for 14 days on cholesterol content in rat feces.; assay type: functional; conditions: route oral; method in brief: as §3
[7] = biological target: T2, Sterol O-acyltransferase 1 (Mus musculus) (UniProt Q61263); assay: In Vivo effect for the hypolipidemic activity on Acyl-COA cholesterol acyltransferase in CF1 mice after 16 days of oral administration at a dose of 10 mg/kg; assay type: functional, organism-based; parameters: dose 10 mg/kg; method in brief: as §2
T2 sequence (whole entry): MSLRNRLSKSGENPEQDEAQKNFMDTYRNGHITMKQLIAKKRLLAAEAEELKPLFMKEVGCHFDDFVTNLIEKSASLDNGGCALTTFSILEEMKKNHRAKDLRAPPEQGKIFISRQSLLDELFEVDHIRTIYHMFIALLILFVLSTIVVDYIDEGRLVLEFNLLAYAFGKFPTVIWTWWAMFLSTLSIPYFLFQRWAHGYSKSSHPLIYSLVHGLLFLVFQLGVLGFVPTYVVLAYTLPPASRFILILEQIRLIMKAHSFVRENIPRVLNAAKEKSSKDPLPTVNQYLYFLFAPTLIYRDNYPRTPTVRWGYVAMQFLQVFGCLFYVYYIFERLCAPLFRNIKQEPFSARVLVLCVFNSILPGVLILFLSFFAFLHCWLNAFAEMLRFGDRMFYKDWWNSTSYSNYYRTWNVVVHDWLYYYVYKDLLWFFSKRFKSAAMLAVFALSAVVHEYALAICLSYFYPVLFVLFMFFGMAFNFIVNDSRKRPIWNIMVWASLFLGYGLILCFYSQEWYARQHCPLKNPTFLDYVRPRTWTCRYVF

[8] = biological target: T2, Sterol O-acyltransferase 1 (Mus musculus); assay: In Vivo effect for the hypolipidemic activity on Acyl-COA cholesterol acyltransferase in CF1 mice after 16 days of oral administration at a dose of 40 mg/kg; assay type: functional, organism-based; parameters: dose 40 mg/kg; method in brief: as §2
Mus musculus [9] = organism: Mus musculus; assay: In Vitro evaluation for the CF1 liver enzyme activity on phosphatidate phosphohydrolase at concentration 200 uM
Method in brief: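 Mouse liver enzymes assayed in vitro on 10% homogenates of CF1 male mouse liver, with test drug added at 50–200 μM. Each enzyme follows a published procedure. Protein is measured by Lowry. Activity is given as % of untreated control (X ± SD, N = 6).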

Mus musculus [10] = assay: Hypolipidemic activity in CF1 male mice at a dose of 20 mg/kg per day, serum cholesterol measured on the 16th day; assay type: functional
Method in brief: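 CF1 male mice (~30 g) were given 20 mg/kg per day ip at 11:00 a.m.; N = 6 per group. Tail-vein serum was collected in nonheparinized microcapillaries. Cholesterol was measured on days 9 and 16 by modified Liebermann–Burchard on duplicate 25 µL samples. Triglyceride was measured on day 16 in a separate group, duplicate 50 µL. Values are % control ± SD; Student's t test.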

[11] = biological target: T1, ATP-citrate synthase (Mus musculus); assay: In Vitro evaluation for the CF1 liver enzyme activity on ATP-dependent citrate exchange at concentration 50 uM; method in brief: as §1

- Control [1]: 72%
- Control [7]: 92%
- Control [8]: 42%
- Control (Mus musculus [9]): 11%
- Control [11]: 72%
Compound: COc1ccc(C2C(=O)c3ccccc3C2=O)cc1 [ANISINDIONE]
- Control (Mus musculus [2]): 53%
- Control (Mus musculus [3]): 100%
- Control (Rattus norvegicus [4]): 98%
- Control (Rattus norvegicus [5]): 96%
- Control (Rattus norvegicus [6]): 187%
- Serum cholesterol, % of control (Mus musculus [10]): 59%
